# Results: ChEMBL document CHEMBL5724801, “EUbOPEN Chemogenomics Library - Multiplex” (2024)
# Several values for one entry are separate records, joined by “and”; a condition that tells them apart may be missing. Equal values may be shown once.
# System: Fibroblast
# Test: Multiplex assay against human fibroblast
# Assay type: toxicity, cell-based
# In short: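 Phenotypes for tubulin, mitochondrial mass and membrane permeability are expressed as per cents of healthy-nucleus cells. Cells were stained live at seeding with Hoechst33342, BioTracker Green Microtubule Cytoskeleton Dye, MitoTracker Red and Annexin V Alexa Fluor 680, then imaged after compound addition on a CQ1 microscope at 37°C and 5% CO2. Machine-learning gating in CellPathfinder separated Hoechst high-intensity objects from normal cells, divided normal cells by nuclear state (healthy, pyknosed, fragmented) and divided pyknosed cells into mitotic or apoptotic.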
# [1] = 12 h, 1 µM, compound concentration 1 uM
# [2] = 12 h, 10 µM, compound concentration 10 uM
# [3] = 24 h, 1 µM, compound concentration 1 uM
# [4] = 24 h, 10 µM, compound concentration 10 uM
# [5] = 48 h, 1 µM, compound concentration 1 uM
# [6] = 48 h, 10 µM, compound concentration 10 uM
compound,measurement,setting,value
FC(F)(F)c1ccccc1-c1cc(C(F)(F)F)c2[nH]c(C3=NOC4(CCCCC4)C3)nc2c1,Population Apoptotic (%),[1],11.43% and 13.33%
same,Population Fragmented Nuclei (%),[1],11.76% and 2.87%
same,Population Healthy Nuclei (%),[1],56.56% and 79.89%
same,Population Hoechst High Intensity Objects (%),[1],0%
same,Population Membrane Permeable-Phenotype (%),[1],8% and 4.32%
same,Population Mitochondria Different-Phenotype (%),[1],4.8% and 10.07%
same,Population Mitotic Cells (%),[1],88.57% and 86.67%
same,Population Normal (%),[1],100%
same,Population Pyknosed Nuclei (%),[1],31.67% and 17.24%
same,Population Tubulin-Different-Phenotype (%),[1],12.8% and 20.14%
same,Total Cell Count,[1],221 and 174
same,Population Apoptotic (%),[2],7.62% and 14.29%
same,Population Fragmented Nuclei (%),[2],10% and 8.05%
same,Population Healthy Nuclei (%),[2],42.27% and 63.79%
same,Population Hoechst High Intensity Objects (%),[2],0%
same,Population Membrane Permeable-Phenotype (%),[2],12.9% and 5.41%
same,Population Mitochondria Different-Phenotype (%),[2],19.35% and 15.32%
same,Population Mitotic Cells (%),[2],92.38% and 85.71%
same,Population Normal (%),[2],100%
same,Population Pyknosed Nuclei (%),[2],47.73% and 28.16%
same,Population Tubulin-Different-Phenotype (%),[2],30.11% and 51.35%
same,Total Cell Count,[2],220 and 174
same,Population Apoptotic (%),[3],10.91% and 15.62%
same,Population Fragmented Nuclei (%),[3],8.06% and 4.79%
same,Population Healthy Nuclei (%),[3],69.76% and 78.19%
same,Population Hoechst High Intensity Objects (%),[3],0%
same,Population Membrane Permeable-Phenotype (%),[3],3.47% and 3.4%
same,Population Mitochondria Different-Phenotype (%),[3],7.51% and 4.08%
same,Population Mitotic Cells (%),[3],89.09% and 84.38%
same,Population Normal (%),[3],100%
same,Population Pyknosed Nuclei (%),[3],22.18% and 17.02%
same,Population Tubulin-Different-Phenotype (%),[3],17.92% and 18.37%
same,Total Cell Count,[3],248 and 188
same,Population Apoptotic (%),[4],13% and 17.86%
same,Population Fragmented Nuclei (%),[4],7.66% and 9.09%
same,Population Healthy Nuclei (%),[4],44.5% and 60.96%
same,Population Hoechst High Intensity Objects (%),[4],0%
same,Population Membrane Permeable-Phenotype (%),[4],7.53% and 4.39%
same,Population Mitochondria Different-Phenotype (%),[4],25.81% and 29.82%
same,Population Mitotic Cells (%),[4],87% and 82.14%
same,Population Normal (%),[4],100%
same,Population Pyknosed Nuclei (%),[4],47.85% and 29.95%
same,Population Tubulin-Different-Phenotype (%),[4],69.89% and 65.79%
same,Total Cell Count,[4],209 and 187
same,Population Apoptotic (%),[5],20.83% and 16.67%
same,Population Fragmented Nuclei (%),[5],8.37% and 6.59%
same,Population Healthy Nuclei (%),[5],82.51% and 86.81%
same,Population Hoechst High Intensity Objects (%),[5],0%
same,Population Membrane Permeable-Phenotype (%),[5],1.38% and 1.27%
same,Population Mitochondria Different-Phenotype (%),[5],10.14% and 2.53%
same,Population Mitotic Cells (%),[5],79.17% and 83.33%
same,Population Normal (%),[5],100%
same,Population Pyknosed Nuclei (%),[5],9.13% and 6.59%
same,Population Tubulin-Different-Phenotype (%),[5],7.83% and 18.99%
same,Total Cell Count,[5],263 and 182
same,Population Fragmented Nuclei (%),[6],9.33% and 11.92%
same,Population Healthy Nuclei (%),[6],78.22% and 73.06%
same,Population Hoechst High Intensity Objects (%),[6],0%
same,Population Membrane Permeable-Phenotype (%),[6],0.57% and 4.26%
same,Population Mitochondria Different-Phenotype (%),[6],13.64% and 7.8%
same,Population Mitotic Cells (%),[6],96.43% and 55.17%
same,Population Normal (%),[6],100%
same,Population Pyknosed Nuclei (%),[6],12.44% and 15.03%
same,Population Tubulin-Different-Phenotype (%),[6],38.64% and 60.99%
same,Total Cell Count,[6],225 and 193
CCOc1ccccc1C(=O)NCC1(N2CCN(CC)CC2)CCCCC1,Population Apoptotic (%),[1],8% and 22.22%
same,Population Healthy Nuclei (%),[1],51.46% and 68.29%
same,Population Hoechst High Intensity Objects (%),[1],0%
same,Population Membrane Permeable-Phenotype (%),[1],3.41% and 2.98%
same,Population Mitochondria Different-Phenotype (%),[1],3.41% and 11.31%
same,Population Mitotic Cells (%),[1],92% and 77.78%
same,Population Normal (%),[1],100%
same,Population Pyknosed Nuclei (%),[1],29.24% and 25.61%
same,Population Tubulin-Different-Phenotype (%),[1],10.23% and 23.81%
same,Total Cell Count,[1],171 and 246
same,Population Apoptotic (%),[2],12.35% and 12.82%
same,Population Fragmented Nuclei (%),[2],13.04% and 5.43%
same,Population Healthy Nuclei (%),[2],42.93% and 73.37%
same,Population Hoechst High Intensity Objects (%),[2],0%
same,Population Membrane Permeable-Phenotype (%),[2],5.06% and 9.63%
same,Population Mitochondria Different-Phenotype (%),[2],41.77% and 25.19%
same,Population Mitotic Cells (%),[2],87.65% and 87.18%
same,Population Normal (%),[2],100%
same,Population Pyknosed Nuclei (%),[2],44.02% and 21.2%
same,Population Tubulin-Different-Phenotype (%),[2],65.82% and 80.74%
same,Total Cell Count,[2],184
same,Population Apoptotic (%),[3],15.79% and 31.25%
same,Population Fragmented Nuclei (%),[3],10.24% and 5.42%
same,Population Healthy Nuclei (%),[3],66.87% and 81.25%
same,Population Hoechst High Intensity Objects (%),[3],0%
same,Population Membrane Permeable-Phenotype (%),[3],1.8% and 4.1%
same,Population Mitochondria Different-Phenotype (%),[3],4.5% and 8.72%
same,Population Mitotic Cells (%),[3],84.21% and 68.75%
same,Population Normal (%),[3],100%
same,Population Pyknosed Nuclei (%),[3],22.89% and 13.33%
same,Population Tubulin-Different-Phenotype (%),[3],12.61% and 24.1%
same,Total Cell Count,[3],166 and 240
same,Population Apoptotic (%),[4],12.5% and 5.13%
same,Population Fragmented Nuclei (%),[4],13.66% and 11.26%
same,Population Healthy Nuclei (%),[4],62.93% and 71.17%
same,Population Hoechst High Intensity Objects (%),[4],0%
same,Population Membrane Permeable-Phenotype (%),[4],3.1% and 5.06%
same,Population Mitochondria Different-Phenotype (%),[4],45.74% and 22.78%
same,Population Mitotic Cells (%),[4],87.5% and 94.87%
same,Population Normal (%),[4],100%
same,Population Pyknosed Nuclei (%),[4],23.41% and 17.57%
same,Population Tubulin-Different-Phenotype (%),[4],68.22% and 84.81%
same,Total Cell Count,[4],205 and 222
same,Population Apoptotic (%),[5],21.43% and 23.08%
same,Population Fragmented Nuclei (%),[5],13.04% and 10.42%
same,Population Healthy Nuclei (%),[5],79.35% and 84.17%
same,Population Hoechst High Intensity Objects (%),[5],0%
same,Population Membrane Permeable-Phenotype (%),[5],0.68% and 0.5%
same,Population Mitotic Cells (%),[5],78.57% and 76.92%
same,Population Normal (%),[5],100%
same,Population Pyknosed Nuclei (%),[5],7.61% and 5.42%
same,Population Tubulin-Different-Phenotype (%),[5],8.9% and 21.29%
same,Total Cell Count,[5],184 and 240
same,Population Apoptotic (%),[6],15.79% and 45.16%
same,Population Fragmented Nuclei (%),[6],15.15% and 7.88%
same,Population Healthy Nuclei (%),[6],76.62% and 79.25%
same,Population Hoechst High Intensity Objects (%),[6],1.28% and 0%
same,Population Membrane Permeable-Phenotype (%),[6],3.39% and 4.71%
same,Population Mitochondria Different-Phenotype (%),[6],27.12% and 15.18%
same,Population Mitotic Cells (%),[6],84.21% and 54.84%
same,Population Normal (%),[6],98.72% and 100%
same,Population Pyknosed Nuclei (%),[6],8.23% and 12.86%
same,Population Tubulin-Different-Phenotype (%),[6],62.15% and 89.01%
same,Total Cell Count,[6],234 and 241
Cl.c1ccc2c(c1)CCC[C@H]2Nc1nc2ccccc2[nH]1,Population Apoptotic (%),[1],11.32% and 10.42%
same,Population Fragmented Nuclei (%),[1],9.36% and 5.1%
same,Population Healthy Nuclei (%),[1],64.53% and 70.41%
same,Population Hoechst High Intensity Objects (%),[1],0%
same,Population Membrane Permeable-Phenotype (%),[1],6.11% and 2.17%
same,Population Mitochondria Different-Phenotype (%),[1],6.87% and 9.42%
same,Population Mitotic Cells (%),[1],88.68% and 89.58%
same,Population Normal (%),[1],100%
same,Population Pyknosed Nuclei (%),[1],26.11% and 24.49%
same,Population Tubulin-Different-Phenotype (%),[1],18.32% and 18.12%
same,Total Cell Count,[1],203 and 196
same,Population Apoptotic (%),[2],5% and 13.89%
same,Population Fragmented Nuclei (%),[2],8.94% and 7.57%
same,Population Healthy Nuclei (%),[2],46.37% and 72.97%
same,Population Hoechst High Intensity Objects (%),[2],0%
same,Population Membrane Permeable-Phenotype (%),[2],8.43% and 2.96%
same,Population Mitochondria Different-Phenotype (%),[2],10.84% and 15.56%
same,Population Mitotic Cells (%),[2],95% and 86.11%
same,Population Normal (%),[2],100%
same,Population Pyknosed Nuclei (%),[2],44.69% and 19.46%
same,Population Tubulin-Different-Phenotype (%),[2],24.1% and 30.37%
same,Total Cell Count,[2],179 and 185
same,Population Apoptotic (%),[3],11.36% and 6.25%
same,Population Fragmented Nuclei (%),[3],6.72% and 4.74%
same,Population Healthy Nuclei (%),[3],74.79% and 78.42%
same,Population Hoechst High Intensity Objects (%),[3],0%
same,Population Membrane Permeable-Phenotype (%),[3],4.49% and 2.01%
same,Population Mitochondria Different-Phenotype (%),[3],8.43% and 5.37%
same,Population Mitotic Cells (%),[3],88.64% and 93.75%
same,Population Normal (%),[3],100%
same,Population Pyknosed Nuclei (%),[3],18.49% and 16.84%
same,Population Tubulin-Different-Phenotype (%),[3],17.98% and 10.07%
same,Total Cell Count,[3],238 and 190
same,Population Apoptotic (%),[4],6.56% and 11.11%
same,Population Fragmented Nuclei (%),[4],8.38% and 10.7%
same,Population Healthy Nuclei (%),[4],57.54% and 74.87%
same,Population Hoechst High Intensity Objects (%),[4],0%
same,Population Membrane Permeable-Phenotype (%),[4],2.91% and 1.43%
same,Population Mitochondria Different-Phenotype (%),[4],13.59% and 7.86%
same,Population Mitotic Cells (%),[4],93.44% and 88.89%
same,Population Normal (%),[4],100%
same,Population Pyknosed Nuclei (%),[4],34.08% and 14.44%
same,Population Tubulin-Different-Phenotype (%),[4],35.92% and 30.71%
same,Total Cell Count,[4],179 and 187
same,Population Apoptotic (%),[5],7.14% and 20%
same,Population Fragmented Nuclei (%),[5],7.17% and 4.5%
same,Population Healthy Nuclei (%),[5],87.25% and 88%
same,Population Hoechst High Intensity Objects (%),[5],0%
same,Population Membrane Permeable-Phenotype (%),[5],0.91% and 2.27%
same,Population Mitochondria Different-Phenotype (%),[5],9.13% and 3.98%
same,Population Mitotic Cells (%),[5],92.86% and 80%
same,Population Normal (%),[5],100%
same,Population Pyknosed Nuclei (%),[5],5.58% and 7.5%
same,Population Tubulin-Different-Phenotype (%),[5],5.48% and 13.64%
same,Total Cell Count,[5],251 and 200
same,Population Apoptotic (%),[6],21.05% and 50%
same,Population Fragmented Nuclei (%),[6],12.39% and 11.11%
same,Population Healthy Nuclei (%),[6],78.9% and 84.44%
same,Population Hoechst High Intensity Objects (%),[6],0%
same,Population Membrane Permeable-Phenotype (%),[6],1.74% and 4.21%
same,Population Mitochondria Different-Phenotype (%),[6],6.4% and 3.68%
same,Population Mitotic Cells (%),[6],78.95% and 50%
same,Population Normal (%),[6],100%
same,Population Pyknosed Nuclei (%),[6],8.72% and 4.44%
same,Population Tubulin-Different-Phenotype (%),[6],19.19% and 32.11%
same,Total Cell Count,[6],218 and 225
